Laboratory results as given in ChEMBL document CHEMBL1123783, “Synthesis and anticonvulsant activity of analogues of 4-amino-N-(1-phenylethyl)benzamide” (J Med Chem, 1987).

Tests used:
Mus musculus [1] = assay: Compound was evaluated for anticonvulsant activity against subcutaneous pentylenetetrazole-induced convulsions after 30 minutes;C is inactive at 300 mg/kg.; type: functional, organism-based; design: dose 300 mg/kg
Outline: (§1)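 Male Carworth Farms number-one mice were dosed ip in 30% PEG 400, at 30, 100 or 300 mg/kg (sometimes 600 mg/kg). Pentylenetetrazole, 85 mg/kg as a 0.5% solution, was injected subcutaneously in the posterior midline. Protection meant no episode of clonic spasms lasting at least 5 s during a 30-min observation period.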

Mus musculus [2] = assay: Compound was evaluated for anticonvulsant activity against subcutaneous pentylenetetrazole-induced convulsions after 4 hr; C is inactive at 300 mg/kg.; type: functional, organism-based; design: dose 300 mg/kg; outline: as §1
Mus musculus [3] = assay: Compound was evaluated for anticonvulsant activity against maximal electric shock (MES) induced convulsions after 30 minutes;C is inactive at 300 mg/kg.; type: functional, organism-based; design: dose 300 mg/kg
Mus musculus [4] = assay: Compound was evaluated for anticonvulsant activity against maximal electric shock (MES) induced convulsions after 4 hr; C is inactive at 300 mg/kg.; type: functional, organism-based; design: dose 300 mg/kg
Mus musculus [5] = assay: Compound was evaluated for toxicity by rotarod assay method after 30 minutes; C is inactive at 300 mg/kg.; type: organism-based; design: dose 300 mg/kg; details: in vivo, 0.5 h
Outline: (§2)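 Male Carworth Farms number-one mice received test compound intraperitoneally in 30% polyethylene glycol 400 at 30, 100 and 300 mg/kg, with 600 mg/kg in some cases. Neurological deficit was read at 30 min or 4 h after dosing on a 1-in.-diameter knurled plastic rod turning at 6 rpm. Toxicity was scored as failure to stay on the rod for 1 min.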

Mus musculus [6] = assay: Compound was evaluated for toxicity by rotarod assay method after 4 hr; C is inactive at 300 mg/kg.; type: organism-based; design: dose 300 mg/kg; details: in vivo; outline: as §2
Mus musculus [7] = assay: Compound was evaluated for anticonvulsant activity against subcutaneous pentylenetetrazole-induced convulsions after 4 hr at a dose of 300 mg/kg; type: functional; outline: as §1
Mus musculus [8] = assay: Compound was evaluated for anticonvulsant activity against subcutaneous pentylenetetrazole-induced convulsions; type: functional; details: sc; outline: as §1
Mus musculus [9] = species: Mus musculus; assay: Compound was evaluated for anticonvulsant activity against maximal electric shock induced seizures; type: functional
Outline: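 Male Carworth Farms number-one mice received the compound ip in 30% polyethylene glycol 400 before maximal electroshock testing, at several dose levels. The median effective dose (ED50) was obtained by the graphical method.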

Mus musculus [10] = assay: Compound was evaluated for anticonvulsant activity against maximal electric shock (MES) induced convulsions after 30 minutes at a dose of 100 mg/kg; type: functional
Mus musculus [11] = assay: Compound was evaluated for anticonvulsant activity against maximal electric shock (MES) induced convulsions after 4 hr at a dose of 100 mg/kg; type: functional
Mus musculus [12] = assay: Compound was evaluated for anticonvulsant activity against subcutaneous pentylenetetrazole-induced convulsions after 30 minutes at a dose of 300 mg/kg; type: functional; outline: as §1
[13] = Compound was evaluated for anticonvulsant activity by rotarod procedure; type: ADME, organism-based; details: mouse, in vivo
Outline: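 Male Carworth Farms mice were dosed ip in 30% PEG 400 and then placed on a knurled plastic rod 1 in. in diameter, rotating at 6 rpm. Neurotoxicity was failure to stay on the rod for 1 min. TD50 was derived graphically.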

Mus musculus [14] = assay: Compound was evaluated for toxicity by rotarod assay method after 30 minutes at a dose of 100 mg/kg; type: organism-based; design: dose 100 mg/kg; details: in vivo, 0.5 h; outline: as §2
Mus musculus [15] = assay: Compound was evaluated for toxicity by rotarod assay method after 4 hr at a dose of 300 mg/kg; type: organism-based; design: dose 300 mg/kg; details: in vivo; outline: as §2
[16] = Protective index is the ratio of TD50 to ED50; type: ADME; details: for selectivity ratio: read-out: Protective index
Outline: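 Protective index was calculated as rotorod TD50 divided by anti-MES ED50. Both were graphical median doses from ip dosing in 30% PEG 400 in male Carworth Farms mice.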

Mus musculus [17] = assay: Compound was evaluated for anticonvulsant activity against subcutaneous pentylenetetrazole-induced convulsions after 30 minutes; C indicates no activity at 300 mg/kg.; type: functional, organism-based; design: dose 300 mg/kg; outline: as §1
Mus musculus [18] = assay: Compound was evaluated for anticonvulsant activity against maximal electric shock (MES) induced convulsions after 4 hr; C indicates no activity at 300 mg/kg.; type: functional, organism-based; design: dose 300 mg/kg
Mus musculus [19] = assay: Compound was evaluated for toxicity by rotarod assay method after 30 minutes at a dose of 300 mg/kg; type: organism-based; design: dose 300 mg/kg; details: in vivo, 0.5 h; outline: as §2
Mus musculus [20] = assay: Compound was evaluated for toxicity by rotarod assay method after 4 hr; C indicates no activity at 300 mg/kg.; type: organism-based; design: dose 300 mg/kg; details: in vivo; outline: as §2
Mus musculus [21] = assay: Compound was evaluated for anticonvulsant activity against subcutaneous pentylenetetrazole-induced convulsions after 4 hr; C indicates no activity at 300 mg/kg.; type: functional, organism-based; design: dose 300 mg/kg; outline: as §1
Mus musculus [22] = assay: Compound was evaluated for anticonvulsant activity against maximal electric shock (MES) induced convulsions after 30 minutes at a dose of 300 mg/kg; type: functional
Mus musculus [23] = assay: Compound was evaluated for toxicity by rotarod assay method after 30 minutes; C indicates no activity at 300 mg/kg.; type: organism-based; design: dose 300 mg/kg; details: in vivo, 0.5 h; outline: as §2
Mus musculus [24] = assay: Compound was evaluated for anticonvulsant activity against maximal electric shock (MES) induced convulsions after 4 hr at a dose of 300 mg/kg; type: functional
Mus musculus [25] = assay: Compound was evaluated for anticonvulsant activity against maximal electric shock (MES) induced convulsions after 30 minutes at a dose of 30 mg/kg; type: functional
Mus musculus [26] = assay: Compound was evaluated for anticonvulsant activity against maximal electric shock (MES) induced convulsions after 30 minutes; C indicates no activity at 300 mg/kg.; type: functional, organism-based; design: dose 300 mg/kg
Mus musculus [27] = assay: Compound was evaluated for anticonvulsant activity against subcutaneous pentylenetetrazole-induced convulsions after 30 minutes; E indicates no activity at 30 mg/kg.; type: functional, organism-based; design: dose 30 mg/kg; outline: as §1
Mus musculus [28] = assay: Compound was evaluated for anticonvulsant activity against subcutaneous pentylenetetrazole-induced convulsions after 4 hr; E indicates no activity at 30 mg/kg.; type: functional, organism-based; design: dose 30 mg/kg; outline: as §1
Mus musculus [29] = assay: Compound was evaluated for anticonvulsant activity against maximal electric shock (MES) induced convulsions after 4 hr; E indicates no activity at 30 mg/kg.; type: functional, organism-based; design: dose 30 mg/kg
Mus musculus [30] = assay: Compound was evaluated for toxicity by rotarod assay method after 4 hr; E indicates no activity at 30 mg/kg.; type: organism-based; design: dose 30 mg/kg; details: in vivo; outline: as §2

Compound | Activity (Mus musculus [1]) | Activity (Mus musculus [2]) | Activity (Mus musculus [3]) | Activity (Mus musculus [4]) | Toxicity (Mus musculus [5]) | Toxicity (Mus musculus [6]) | ED50 (Mus musculus [9]) | Activity (Mus musculus [10]) | Activity (Mus musculus [12]) | TD50 [13] | selectivity ratio [16] | Toxicity (Mus musculus [20]) | Activity (Mus musculus [21]) | other results
CNc1ccc(C(=O)NCc2ccccc2)cc1 | No activity at 300 mg/kg | No activity at 300 mg/kg | No activity at 300 mg/kg | No activity at 300 mg/kg | No activity at 300 mg/kg | No activity at 300 mg/kg |  |  |  |  |  |  |  | 
CCC(NC(=O)c1ccc(N)cc1)c1ccccc1 (stereo not drawn) |  |  |  |  |  |  | 54.3 mg/kg | 3 | 2 | 95.4 mg/kg | 1.76 |  |  | Activity (Mus musculus [7]): 2; ED50 (Mus musculus [8]): 54.1 mg/kg; Activity (Mus musculus [11]): 3; Toxicity (Mus musculus [14]): 3; Toxicity (Mus musculus [15]): 2
CC(NCc1cccc(N)c1)c1ccccc1 (stereo not drawn) |  |  |  |  |  |  | 32.4 mg/kg | 3 |  | 49.7 mg/kg | 1.53 | No activity at 300 mg/kg | No activity at 300 mg/kg | Activity (Mus musculus [17]): No activity at 300 mg/kg; Activity (Mus musculus [18]): No activity at 300 mg/kg; Toxicity (Mus musculus [19]): 2
CC(NC(=O)c1ccc(N)cc1)c1ccc(Cl)cc1 (stereo not drawn) |  |  |  |  |  |  |  |  | 2 |  |  | No activity at 300 mg/kg |  | Activity (Mus musculus [7]): 2; Activity (Mus musculus [22]): 2; Activity (Mus musculus [18]): No activity at 300 mg/kg; Toxicity (Mus musculus [23]): No activity at 300 mg/kg
CN(C)c1ccc(C(=O)Nc2ccccc2)cc1 | No activity at 300 mg/kg | No activity at 300 mg/kg | No activity at 300 mg/kg | No activity at 300 mg/kg | No activity at 300 mg/kg | No activity at 300 mg/kg |  |  |  |  |  |  |  | 
CN(C)c1ccc(C(=O)NCCc2ccccc2)cc1 | No activity at 300 mg/kg | No activity at 300 mg/kg | No activity at 300 mg/kg | No activity at 300 mg/kg | No activity at 300 mg/kg | No activity at 300 mg/kg |  |  |  |  |  |  |  | 
CCCC(NC(=O)c1ccc(N)cc1)c1ccccc1 (stereo not drawn) |  |  |  |  |  |  | 93.9 mg/kg | 3 |  | 378 mg/kg | 4.03 | No activity at 300 mg/kg | No activity at 300 mg/kg | Activity (Mus musculus [17]): No activity at 300 mg/kg; ED50 (Mus musculus [8]): 78.8 mg/kg; Activity (Mus musculus [24]): 2; Toxicity (Mus musculus [23]): No activity at 300 mg/kg; Protective index [16]: 4.8
CNc1ccc(C(=O)NC(C)c2ccccc2)cc1 (stereo not drawn) |  |  |  |  |  |  |  | 3 | 2 |  |  | No activity at 300 mg/kg |  | Activity (Mus musculus [7]): 2; Activity (Mus musculus [24]): 2; Toxicity (Mus musculus [23]): No activity at 300 mg/kg
CC(=O)Nc1ccc(C(=O)NC(C)c2ccccc2)cc1 (stereo not drawn) | No activity at 300 mg/kg | No activity at 300 mg/kg | No activity at 300 mg/kg | No activity at 300 mg/kg | No activity at 300 mg/kg | No activity at 300 mg/kg |  |  |  |  |  |  |  | 
CCCCC(NC(=O)c1ccc(N)cc1)c1ccccc1 (stereo not drawn) |  |  |  |  |  |  | 73.7 mg/kg | 3 | 2 | 332 mg/kg |  | No activity at 300 mg/kg | No activity at 300 mg/kg | ED50 (Mus musculus [8]): 161 mg/kg; Activity (Mus musculus [24]): 2; Toxicity (Mus musculus [19]): 2; Protective index [16]: 2.06
CC(NC(=O)c1ccccc1)c1ccc(N)cc1 (stereo not drawn) |  |  |  |  |  |  | 68.2 mg/kg | 3 | 2 | 190 mg/kg | 2.79 | No activity at 300 mg/kg | No activity at 300 mg/kg | ED50 (Mus musculus [8]): 126 mg/kg; Activity (Mus musculus [24]): 2; Toxicity (Mus musculus [19]): 2; Protective index [16]: 1.51
CC(NCc1ccc(N)cc1)c1ccccc1 (stereo not drawn) |  |  |  |  |  |  | 11.1 mg/kg |  |  | 15.5 mg/kg | 1.4 | No activity at 300 mg/kg | No activity at 300 mg/kg | Activity (Mus musculus [17]): No activity at 300 mg/kg; Activity (Mus musculus [25]): 4; Activity (Mus musculus [18]): No activity at 300 mg/kg; Toxicity (Mus musculus [14]): 3
Cc1ccc(C(C)NC(=O)c2ccc(N)cc2)cc1 (stereo not drawn) | No activity at 300 mg/kg | No activity at 300 mg/kg | No activity at 300 mg/kg | No activity at 300 mg/kg | No activity at 300 mg/kg | No activity at 300 mg/kg |  |  |  |  |  |  |  | 
CC(NC(=O)c1ccc(N(C)C)cc1)c1ccccc1 (stereo not drawn) | No activity at 300 mg/kg | No activity at 300 mg/kg | No activity at 300 mg/kg | No activity at 300 mg/kg | No activity at 300 mg/kg | No activity at 300 mg/kg |  |  |  |  |  |  |  | 
CCOC(=O)C(=O)Nc1ccc(C(=O)NC(C)c2ccccc2)cc1 (stereo not drawn) |  |  |  |  |  |  |  |  |  |  |  | No activity at 300 mg/kg | No activity at 300 mg/kg | Activity (Mus musculus [17]): No activity at 300 mg/kg; Activity (Mus musculus [26]): No activity at 300 mg/kg; Activity (Mus musculus [18]): No activity at 300 mg/kg; Toxicity (Mus musculus [19]): 2
CC(NC(=O)c1ccc(CN(C)C)cc1)c1ccccc1 (stereo not drawn) |  |  |  |  |  |  | 13 mg/kg |  |  | 34.3 mg/kg | 2.63 |  |  | Activity (Mus musculus [27]): No activity at 30 mg/kg; Activity (Mus musculus [28]): No activity at 30 mg/kg; Activity (Mus musculus [25]): 4; Activity (Mus musculus [29]): No activity at 30 mg/kg; Toxicity (Mus musculus [30]): No activity at 30 mg/kg; Toxicity (Mus musculus [14]): 3
